The target of series [1] is Acetylcholinesterase (Electrophorus electricus) (UniProt O42275). Put plainly: Inhibition of electric eel AChE at 10 uM by Ellman's method. On the technique in general: DTNB colorimetry detects thiols as they appear.
The target of a further series is Acetylcholinesterase (Electrophorus electricus, UniProt O42275). Put plainly: Inhibition of electric eel AChE by Ellman's method. The essentials:
(§1)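 Ethanol stocks diluted into assay, highest final concentration 10^-4 M. For curves, at least five concentrations (normally 10^-4 to 10^-9 M), each in triplicate; at least 3 independent determinations.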

Series [2] addresses Cholinesterase (Equus caballus) (UniProt P81908). Put plainly: Inhibition of equine serum BChE at 10 uM by Ellman's method.
In a further series the target is Cholinesterase (Equus caballus, UniProt P81908). Put plainly: (§2) Inhibition of equine serum BChE by Ellman's method. An outline of the steps:
as §1

Series [3] is described as follows: Selectivity ratio of IC50 for Electrophorus electricus acetylcholinesterase to IC50 for equine serum butyrylcholinesterase. The essentials:
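Ratio IC50(AChE)/IC50(BChE), with both IC50s from Ellman assays (electric eel AChE, equine serum BChE, 25 °C, 412 nm, at least five concentrations in triplicate, at least 3 independent determinations).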

Series [4] deals with HT-22. Put plainly: Neuroprotection against glutamate challenged mouse HT22 cells assessed as reduction in cell viability at 5 to 10 uM after 48 hrs by MTT assay. Type of series: functional, cell-based. The essentials:
(§3)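 Murine hippocampal HT-22 cells grown in high-glucose DMEM + 10% heat-inactivated FCS, 37 °C, 5% CO2. Seeded 5 × 10³/well, cultured 24 h, then 24 h with compound (DMSO stock, final DMSO ≤0.1%) plus 5 mM glutamate. MTT (4 mg/mL stock diluted 1:10) for 3 h, 10% SDS lysis, absorbance 560 nm next day. Viability as % of untreated control. Means ± SD, ≥3 independent experiments.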

Series [5] is described as follows: Antioxidant activity in phosphate buffer assessed as scavenging activity against peroxy radicals at pH 7.4 by ORAC-FL method relative to trolox. Type of series: functional. The essentials:
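ORAC-FL in 75 mM phosphate buffer pH 7.4, 37 °C; sample with fluorescein (300 nM final) preincubated 15 min, then AAPH (12 mM final) added; fluorescence read every 60 s for 90 min (ex 485/em 535 nm). Blank and Trolox calibration in each assay; AUC from blank-normalised decay curves; expressed as Trolox equivalents.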

Series [6] relates to HT-22. Put plainly: Neurotoxicity against mouse HT22 cells assessed as reduction in cell viability at 25 uM […] by MTT assay. Particulars: ht-22, 25 µM. The series is classed as toxicity, cell-based.
Series [7] concerns HT-22. Put plainly: Neurotoxicity against mouse HT22 cells assessed as reduction in cell viability at 1 to 10 uM […] by MTT assay. The series is classed as toxicity, cell-based. Particulars: ht-22, 10 µM. In general terms: Tetrazolium dyes change colour on reduction, which living cells bring about.
Series [8] concerns HT-22. Put plainly: Neuroprotection against glutamate challenged mouse HT22 cells assessed as reduction in cell viability at 1 to 25 uM after 48 hrs by MTT assay. Type of series: functional, cell-based. The essentials:
as §3

Series [9] addresses Cholinesterase (Equus caballus) (UniProt P81908). Put plainly: Binding affinity to equine serum BChE assessed as compound-enzyme complex stability. The essentials:
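Kinetic study on equine serum BChE with time-dependent inhibition followed to steady state (60 min); equilibrium constant of inhibitor–BChE complex (K_C) and carbamoylation rate constant (k3) determined.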

Series [10] shares this target. The description is as §2. The settings on record: TDE = time-dependent effect. An outline of the steps:
as §1

Series [11] has as its system HT-22. Put plainly: Neurotoxicity against mouse HT22 cells assessed as reduction in cell viability at 1 to 25 uM […] by MTT assay. The series is classed as toxicity, cell-based. The settings on record: ht-22, 25 µM.
The test system of series [12] is HT-22. Put plainly: Neuroprotection against glutamate challenged mouse HT22 cells assessed as reduction in cell viability at 5 uM after 48 hrs by MTT assay. Type of series: functional, cell-based.
The target of series [13] is Cholinesterase (Equus caballus) (UniProt P81908). Put plainly: Inhibition of equine serum BChE at 100 uM by Ellman's method.
Sequence of Cholinesterase (Equus caballus) (P81908 whole entry): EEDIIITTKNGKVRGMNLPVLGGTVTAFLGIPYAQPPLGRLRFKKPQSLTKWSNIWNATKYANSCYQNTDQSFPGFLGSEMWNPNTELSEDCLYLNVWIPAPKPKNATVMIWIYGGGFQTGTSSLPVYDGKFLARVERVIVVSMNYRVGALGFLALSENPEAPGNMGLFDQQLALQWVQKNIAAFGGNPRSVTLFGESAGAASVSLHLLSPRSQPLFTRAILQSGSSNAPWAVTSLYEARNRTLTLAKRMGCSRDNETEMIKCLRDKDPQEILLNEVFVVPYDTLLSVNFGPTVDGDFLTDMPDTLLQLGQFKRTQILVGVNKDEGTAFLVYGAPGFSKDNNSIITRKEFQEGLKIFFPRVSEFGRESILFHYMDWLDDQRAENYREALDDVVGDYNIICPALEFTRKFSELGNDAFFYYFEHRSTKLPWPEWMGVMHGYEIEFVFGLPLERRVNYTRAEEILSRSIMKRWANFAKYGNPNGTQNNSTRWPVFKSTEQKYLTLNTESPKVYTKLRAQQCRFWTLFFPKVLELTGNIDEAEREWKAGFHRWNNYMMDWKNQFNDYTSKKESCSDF
Series [14] concerns the target Acetylcholinesterase (Electrophorus electricus) (UniProt O42275). Put plainly: Inhibition of electric eel AChE at 100 uM by Ellman's method.

pIC50: −log10 of the molar value. Activity calls are given as the source filed them. The calls are words filed in the database; no cut-off is given here. Some results are limits rather than exact numbers.

We go through 19 compounds from ChEMBL document CHEMBL3259661, “Identification of a neuroprotective and selective butyrylcholinesterase inhibitor derived from the natural alkaloid evodiamine” (Eur J Med Chem, 2014).

Sequence of Cholinesterase (P81908 whole entry): as above
Sequence of Acetylcholinesterase (Electrophorus electricus) (O42275 24-633 limits assumed): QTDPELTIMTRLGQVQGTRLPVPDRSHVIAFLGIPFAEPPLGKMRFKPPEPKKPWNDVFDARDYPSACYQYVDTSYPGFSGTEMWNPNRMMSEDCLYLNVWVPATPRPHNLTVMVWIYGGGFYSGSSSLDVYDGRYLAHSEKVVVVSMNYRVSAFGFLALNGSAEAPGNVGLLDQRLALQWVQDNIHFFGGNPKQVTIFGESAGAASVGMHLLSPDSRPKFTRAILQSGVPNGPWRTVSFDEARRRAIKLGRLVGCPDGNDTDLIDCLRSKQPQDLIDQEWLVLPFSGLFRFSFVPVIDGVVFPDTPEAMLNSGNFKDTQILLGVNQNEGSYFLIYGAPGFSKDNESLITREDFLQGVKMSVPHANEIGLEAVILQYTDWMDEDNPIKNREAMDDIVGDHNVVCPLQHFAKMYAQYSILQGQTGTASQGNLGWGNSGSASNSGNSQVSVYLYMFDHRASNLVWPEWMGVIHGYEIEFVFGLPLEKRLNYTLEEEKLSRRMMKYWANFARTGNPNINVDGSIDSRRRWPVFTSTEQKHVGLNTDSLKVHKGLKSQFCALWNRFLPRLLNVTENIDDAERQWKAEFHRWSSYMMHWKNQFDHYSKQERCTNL
Sequence of Acetylcholinesterase (O42275 whole entry): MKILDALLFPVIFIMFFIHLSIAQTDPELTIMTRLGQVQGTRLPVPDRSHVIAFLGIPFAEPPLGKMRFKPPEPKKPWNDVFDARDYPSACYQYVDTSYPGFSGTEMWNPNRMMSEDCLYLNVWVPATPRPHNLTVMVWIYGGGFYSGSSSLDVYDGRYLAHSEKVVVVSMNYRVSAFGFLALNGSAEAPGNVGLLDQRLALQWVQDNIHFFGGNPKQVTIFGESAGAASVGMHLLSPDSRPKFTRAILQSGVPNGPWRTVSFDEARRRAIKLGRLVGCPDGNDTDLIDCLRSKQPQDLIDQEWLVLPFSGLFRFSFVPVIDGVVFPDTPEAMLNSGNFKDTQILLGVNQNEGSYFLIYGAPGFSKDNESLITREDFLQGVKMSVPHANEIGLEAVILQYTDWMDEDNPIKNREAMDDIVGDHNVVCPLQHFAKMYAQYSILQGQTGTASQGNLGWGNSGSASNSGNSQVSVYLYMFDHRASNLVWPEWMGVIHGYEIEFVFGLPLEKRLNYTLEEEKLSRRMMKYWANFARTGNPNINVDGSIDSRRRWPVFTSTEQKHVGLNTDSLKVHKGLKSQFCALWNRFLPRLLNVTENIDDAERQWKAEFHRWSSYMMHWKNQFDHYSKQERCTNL

For orientation: inhibition means the percentage by which the read-out fell short of the control. In general, pIC50 refers to −log10 of the IC50, conventionally taken in molar units. On to `CN1c2ccc(OC(=O)NCc3ccccc3)cc2CN2CCc3c([nH]c4ccccc34)C21` (stereo not given), for which the inhibition in series [1] was 34%; in [2] it was 5.67%. Also, the pIC50 was under 5.00 against Acetylcholinesterase and 5.67 at Cholinesterase. The Ratio IC50 in series [3] is over 4.65.
Regarding `CNC(=O)Oc1ccc2c(c1)[C@]1(C)CCN(C)[C@@H]1N2C`, the inhibition in series [1] was 8.11%; in series [2], 7.22%.
Turning to `CCNC(=O)Oc1ccc2c(c1)C(=O)N1CCc3c([nH]c4ccccc34)C1N2C` (stereo not given), the inhibition was determined as 15% in series [1] and 21% in [2]. In addition, the pIC50 on Acetylcholinesterase and at Cholinesterase was under 5.00 each time.
Take `CN1c2ccccc2CN2CCc3c([nH]c4ccccc34)C21` (stereo not given): the inhibition in series [1] came to 24%; in series [2] it was 5.57%. In addition, the pIC50 at Acetylcholinesterase is under 5.00; on Cholinesterase, 5.57. Moreover, in the series on HT-22 [4], the outcome was Active. Moreover, the Ratio IC50 in [3] was over 3.73. Further, the ORAC value (Trolox equivalents) in series [5] turned out to be 2.32.
Take `CCCCNC(=O)Oc1ccc2c(c1)C(=O)N1CCc3c([nH]c4ccccc34)C1N2C` (stereo not given): the inhibition in series [1] turned out to be 10%; in [2] it was 12%. Further, the pIC50 at Acetylcholinesterase and on Cholinesterase was under 5.00 throughout.
Take `COc1cccc(NC(=O)Oc2ccc3c(c2)CN2CCc4c([nH]c5ccccc45)C2N3C)c1` (stereo not given): the results for the inhibition in series [1] and in [2] were 19% and 30%, respectively. Moreover, the negative logarithm of the IC50 (pIC50) against Acetylcholinesterase and on Cholinesterase was under 5.00 each time.
On to `CN1c2ccc(OC(=O)NCc3ccccc3)cc2C(=O)N2CCc3c([nH]c4ccccc34)C21` (stereo not given), for which the inhibition came out at 10% in series [1] and 15% in series [2]. Further, the pIC50 at Acetylcholinesterase and on Cholinesterase was under 5.00 throughout.
As for `CC(C)c1ccc(NC(=O)Oc2ccc3c(c2)CN2CCc4c([nH]c5ccccc45)C2N3C)cc1` (stereo not given), the inhibition in series [1] came out at 13%; in series [2], 41%. Moreover, the negative logarithm of the IC50 (pIC50) on Acetylcholinesterase and against Cholinesterase was under 5.00 in each case.
Regarding `CCCCCCCNC(=O)Oc1ccc2c(c1)CN1CCc3c([nH]c4ccccc34)C1N2C` (stereo not given), the inhibition in series [1] was 17%; in [2], 7.11%; in [10], “tde”. Moreover, the Activity result in the series on HT-22 [6] is “Toxic”; in the series on HT-22 [7], “Non-toxic”. Moreover, the pIC50 against Acetylcholinesterase was under 5.00; at Cholinesterase it was 7.11. For the same compound, the outcome with HT-22 [8] was Active. Further, the K in series [9] worked out at 492 nM. Besides, the Ratio IC50 in series [3] was over 130. Further, the ORAC value (Trolox equivalents) in series [5] turned out to be 1.75.
As for `CCCCCCCNC(=O)Oc1ccc2c(c1)C(=O)N1CCc3c([nH]c4ccccc34)C1N2C` (stereo not given), the Activity result with HT-22 [11] is on record as “Toxic”. Moreover, the result in the series with HT-22 [8] was Active. The ORAC value (Trolox equivalents) in [5] was 0.32.
`CN1c2ccc(OCc3ccccc3)cc2C(=O)N2CCc3c([nH]c4ccccc34)C21` (stereo not given): the values for the inhibition in [1] and in series [2] were 5.52% and 6.07%, respectively. The results for the pIC50 against Acetylcholinesterase and on Cholinesterase were 5.52 and 6.06, respectively. The Ratio IC50 in series [3] was 3.42.
For the compound `O=c1c(O)c(-c2ccc(O)c(O)c2)oc2cc(O)cc(O)c12`, the outcome with HT-22 [12] was Active.
On to `CN1c2ccccc2C(=O)N2CCc3c([nH]c4ccccc34)C21` (stereo not given), for which the inhibition stood at 37% in series [1] and 5.34% in [2]. Besides, the pIC50 against Acetylcholinesterase is under 5.00; against Cholinesterase it was 5.34. Also, the Ratio IC50 in [3] is over 2.16.
The like results for `CCNC(=O)Oc1ccc2c(c1)CN1CCc3c([nH]c4ccccc34)C1N2C` (stereo not given) were, in that order, 26%, 5.99%, under 5.00, 5.99 and over 9.71.
In the case of `CN1c2ccc(O)cc2C(=O)N2CCc3c([nH]c4ccccc34)C21` (stereo not given), the inhibition in series [1] amounted to 29%. Further, the pIC50 at Acetylcholinesterase and at Cholinesterase was under 4.00 in each case.
As for `CC(C)c1ccc(NC(=O)Oc2ccc3c(c2)C(=O)N2CCc4c([nH]c5ccccc45)C2N3C)cc1` (stereo not given), the inhibition was 14% in [1] and 7% in series [2]. Besides, the pIC50 against Acetylcholinesterase and against Cholinesterase was under 5.00 throughout.
Turning to `CCCCNC(=O)Oc1ccc2c(c1)CN1CCc3c([nH]c4ccccc34)C1N2C` (stereo not given), the inhibition in series [1] came out at 47%; in series [2], 5.4%. Also, the negative logarithm of the IC50 (pIC50) against Acetylcholinesterase was under 5.00; against Cholinesterase, 5.40. For the same compound, the Ratio IC50 in series [3] is over 2.52.
`COc1cccc(NC(=O)Oc2ccc3c(c2)C(=O)N2CCc4c([nH]c5ccccc45)C2N3C)c1` (stereo not given): the inhibition is 15% in series [1] and 3% in series [2]. Further, the negative logarithm of the IC50 (pIC50) at Acetylcholinesterase and against Cholinesterase was under 5.00 throughout.
On to `CN1c2ccc(O)cc2CN2CCc3c([nH]c4ccccc34)C21` (stereo not given), for which the inhibition in series [13] came out at 47%; in [14], 43%; in [2] it was 4.71%. Besides, the results for the Activity result with HT-22 [6] and in the series on HT-22 [7] were “Toxic” and “Non-toxic”, respectively. Further, the values for the negative-log IC50 (pIC50) at Acetylcholinesterase and on Cholinesterase were under 4.00 and 4.71, respectively. The result with HT-22 [8] was Active. Moreover, the Ratio IC50 in [3] was over 5.17. The ORAC value (Trolox equivalents) in [5] came out at 3.55.
